Test results published in ChEMBL document CHEMBL3877298, “Discovery of benzimidazole derivatives as modulators of mitochondrial function: A potential treatment for Alzheimer's disease” (Eur J Med Chem, 2017).

Legend:
CYP3A4 = CYP3A4 (Homo sapiens, UniProt P08684); assay: Inhibition of recombinant human CYP3A4 expressed in baculosomes coexpressing rabbit NADPH-P450 reudctase assessed as residual activity at 10 uM preincubated for 5 mins followed by substrate and NADP+ addition measured after 20 mins by fluorescence assay relative to control; format: ADME; details: read-out: Activity
Summary of the method: (§1)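 Vivid CYP450 kit: recombinant human CYP isozyme in Baculosomes with rabbit NADPH-P450 reductase, plus regeneration system (3.3 mM glucose-6-phosphate, 0.3 U/mL G6PDH in 100 mM potassium phosphate, pH 8.0). Mixture preincubated with sample for 5 min at 37 °C. Vivid substrate and 0.1 mM NADP+ were then added, and remaining activity read by fluorescence after 20 min.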

CYP2D6 = CYP2D6 (Homo sapiens, UniProt P10635); assay: Inhibition of recombinant human CYP2D6 expressed in baculosomes coexpressing rabbit NADPH-P450 reudctase assessed as residual activity at 10 uM preincubated for 5 mins followed by substrate and NADP+ addition measured after 20 mins by fluorescence assay relative to control; format: ADME; details: read-out: Activity; summary of the method: as §1
[1] = molecular target: Translocator protein (Mus musculus) (UniProt P50637); assay: Inhibition of TSPO in mouse HT22 cells assessed as protection against amyloid beta (1 to 42)-induced mitochondrial membrane potential loss by measuring recovery of mitochondrial membrane potential at 5 uM preincubated for 10 mins followed by amyloid beta (1 to 42) addition measured every 1 hr for 3 hrs by JC1 staining based fluorescence assay relative to control; format: cell-based; set-up: scale not given: the % may be the effect or the level left; details: HT-22
Summary of the method: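 HT22 cells at 30,000 per well were loaded with 7.5 µM JC-1 in phenol red-free Opti-MEM for 1 h 15 min at 37 °C, then washed. Cells were treated with compound (5 µM) and Aβ1-42 (5 µM); vehicle wells received DMSO. Green (485/535) and red (560/595) fluorescence were read hourly for 3 h. Recovery was normalised between Aβ-damaged (0%) and normal (100%) ratio.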

[2] = molecular target: Translocator protein (Mus musculus) (UniProt P50637); assay: Inhibition of TSPO in mouse HT22 cells assessed as protection against amyloid beta (1 to 42)-induced mitochondrial membrane potential loss by measuring recovery of ATP production at 5 uM preincubated for 10 mins followed by amyloid beta (1 to 42) addition measured after 7 hrs by luciferase reporter gene assay relative to control; format: cell-based; set-up: scale not given: the % may be the effect or the level left; details: HT-22
Summary of the method: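 HT22 cells at 7000 per well were given compound (5 µM) for 10 min at 37 °C, then Aβ1-42 (5 µM) or DMSO vehicle, and incubated 7 h. Cells were washed, lysed in 1% Triton X-100, and protein-equalised by BCA. ATP was measured by luciferin/luciferase luminescence and normalised to vehicle.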

[3] = Cytotoxicity against mouse HT22 cells assessed as cell viability at 5 uM after 24 hrs by MTT assay relative to control; format: toxicity, HT-22; details: read-out: Activity
Summary of the method: (§2)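 MTT was added for 2 h, then solubilising solution (10% Triton X-100 in isopropanol with 0.1 M HCl) for 2 h more. Absorbance read at 560 nm; % inhibition normalised to vehicle, and viability taken from compound-only wells.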

CYP1A2 = molecular target: T1, CYP1A2 (Homo sapiens, UniProt P05177); assay: Inhibition of recombinant human CYP1A2 expressed in baculosomes coexpressing rabbit NADPH-P450 reudctase assessed as residual activity at 10 uM preincubated for 5 mins followed by substrate and NADP+ addition measured after 20 mins by fluorescence assay relative to control; format: ADME; details: read-out: Activity; summary of the method: as §1
T1 sequence (P05177 whole entry): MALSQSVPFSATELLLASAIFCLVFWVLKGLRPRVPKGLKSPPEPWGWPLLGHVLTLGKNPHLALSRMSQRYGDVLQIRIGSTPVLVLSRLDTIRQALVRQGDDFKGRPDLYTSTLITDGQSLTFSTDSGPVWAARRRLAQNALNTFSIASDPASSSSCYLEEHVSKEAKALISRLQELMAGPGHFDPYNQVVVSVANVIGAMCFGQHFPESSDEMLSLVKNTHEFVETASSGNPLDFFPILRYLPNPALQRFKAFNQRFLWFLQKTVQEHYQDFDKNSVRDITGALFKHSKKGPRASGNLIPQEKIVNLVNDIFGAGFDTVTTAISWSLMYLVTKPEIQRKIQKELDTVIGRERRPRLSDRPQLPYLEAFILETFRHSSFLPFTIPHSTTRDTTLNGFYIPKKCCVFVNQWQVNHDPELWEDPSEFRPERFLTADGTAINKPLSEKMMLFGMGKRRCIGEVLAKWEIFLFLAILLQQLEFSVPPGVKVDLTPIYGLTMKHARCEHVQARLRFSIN

CYP2C19 = CYP2C19 (Homo sapiens, UniProt P33261); assay: Inhibition of recombinant human CYP2C19 expressed in baculosomes coexpressing rabbit NADPH-P450 reudctase assessed as residual activity at 10 uM preincubated for 5 mins followed by substrate and NADP+ addition measured after 20 mins by fluorescence assay relative to control; format: ADME; details: read-out: Activity; summary of the method: as §1
[4] = molecular target: Translocator protein (Mus musculus) (UniProt P50637); assay: Inhibition of TSPO in mouse HT22 cells assessed as inhibition of amyloid beta (1 to 42)-induced toxicity at 5 uM after 24 hrs by MTT assay relative to control; format: cell-based; details: HT-22
Summary of the method: as §2, with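 “HT22 cells at 5000 per well were treated with compound (5 µM), with or without Aβ1-42 (5 µM), for 24 h at 37 °C. MTT” for “MTT”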

CYP2C9 = CYP2C9 (Homo sapiens, UniProt P11712); assay: Inhibition of recombinant human CYP2C9 expressed in baculosomes coexpressing rabbit NADPH-P450 reudctase assessed as residual activity at 10 uM preincubated for 5 mins followed by substrate and NADP+ addition measured after 20 mins by fluorescence assay relative to control; format: ADME; details: read-out: Activity; summary of the method: as §1
[5] = molecular target: Translocator protein (Mus musculus) (UniProt P50637); assay: Inhibition of TSPO in mouse HT22 cells assessed as inhibition of amyloid beta (1 to 42)-induced ROS generation at 5 uM after 6 hrs by DCFDA staining based fluorescence assay relative to control; format: cell-based; details: HT-22
Translocator protein = Translocator protein (Homo sapiens, UniProt P30536); assay: Inhibition of TSPO (unknown origin)
Summary of the method: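 Membranes from male Sprague-Dawley rat cerebral cortex were homogenised and washed in Tris-HCl (30 mM, pH 7.4), then washed in Tris-citrate (50 mM, pH 7.1). Bound and free ligand were separated by filtration through GF/C filters and counted by scintillation. Percent displacement gave the IC50, and Ki was calculated as IC50/(1+[L]/Kd).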

[6] = molecular target: Voltage-gated inwardly rectifying potassium channel KCNH2 (Homo sapiens, UniProt Q12809); assay: Inhibition of human ERG expressed in CHOK1 cells by automated patch clamp method; format: cell-based, CHO-K1
Mus musculus = assay: Cognition enhancing effect in ICR mouse model of acute Alzheimer's disease assessed as reversal of amyloid beta (1 to 42)-induced cognitive deficit by measuring spatial working memory at 30 mg/kg, ip daily for 6 days measured on day 7 by Y maze spontaneous alteration test relative to control; format: functional
Summary of the method: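 Male ICR mice (6 weeks, 30–33 g) received Aβ1-42 500 pmol ICV in 10% DMSO/PBS. Compound in 20% cyclodextrin was given at 30 mg/kg daily for 6 days (n = 7 per group). One day later, each mouse explored a three-arm Y-maze for 8 min, and the sequence of arm entries was used to calculate % spontaneous alternation.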

Sequence of Translocator protein (Mus musculus) (P50637 whole entry, looked up): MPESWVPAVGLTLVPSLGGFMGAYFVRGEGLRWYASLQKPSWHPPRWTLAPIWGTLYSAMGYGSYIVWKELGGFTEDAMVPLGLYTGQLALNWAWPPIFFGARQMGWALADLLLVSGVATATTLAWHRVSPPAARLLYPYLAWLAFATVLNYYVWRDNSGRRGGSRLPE
Sequence of CYP2C9 (P11712 whole entry): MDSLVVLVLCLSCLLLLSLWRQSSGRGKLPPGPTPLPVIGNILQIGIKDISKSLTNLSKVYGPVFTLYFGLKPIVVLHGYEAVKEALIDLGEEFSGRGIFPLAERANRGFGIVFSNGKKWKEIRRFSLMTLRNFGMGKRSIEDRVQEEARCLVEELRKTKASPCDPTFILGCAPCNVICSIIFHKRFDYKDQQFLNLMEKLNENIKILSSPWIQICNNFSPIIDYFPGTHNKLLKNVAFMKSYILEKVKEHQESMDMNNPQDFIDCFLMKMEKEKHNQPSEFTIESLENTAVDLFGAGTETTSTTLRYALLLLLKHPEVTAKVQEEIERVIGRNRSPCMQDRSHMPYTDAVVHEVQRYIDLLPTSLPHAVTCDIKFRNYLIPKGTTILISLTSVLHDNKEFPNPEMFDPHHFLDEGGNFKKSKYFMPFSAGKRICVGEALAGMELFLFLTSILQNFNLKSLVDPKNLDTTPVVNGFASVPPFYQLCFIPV
Sequence of CYP2D6 (P10635 whole entry): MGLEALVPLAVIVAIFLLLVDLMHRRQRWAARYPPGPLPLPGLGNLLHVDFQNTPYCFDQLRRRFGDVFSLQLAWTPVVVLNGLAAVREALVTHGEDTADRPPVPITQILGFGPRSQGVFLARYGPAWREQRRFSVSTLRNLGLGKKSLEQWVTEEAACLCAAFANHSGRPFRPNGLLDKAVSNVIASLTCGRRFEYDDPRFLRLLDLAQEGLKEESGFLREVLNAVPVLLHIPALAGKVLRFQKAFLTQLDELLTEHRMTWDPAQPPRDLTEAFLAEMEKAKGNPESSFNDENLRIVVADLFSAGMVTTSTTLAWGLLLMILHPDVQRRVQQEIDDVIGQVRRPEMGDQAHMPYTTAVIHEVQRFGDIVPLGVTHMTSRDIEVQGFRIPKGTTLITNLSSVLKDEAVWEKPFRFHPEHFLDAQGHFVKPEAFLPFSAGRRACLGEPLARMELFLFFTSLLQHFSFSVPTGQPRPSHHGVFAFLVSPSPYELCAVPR
Sequence of Translocator protein (P30536 whole entry): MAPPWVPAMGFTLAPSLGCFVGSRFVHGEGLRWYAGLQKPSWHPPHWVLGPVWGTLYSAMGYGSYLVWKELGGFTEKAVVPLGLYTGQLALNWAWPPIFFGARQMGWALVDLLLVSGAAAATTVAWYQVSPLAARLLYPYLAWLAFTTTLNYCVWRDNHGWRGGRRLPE
Sequence of CYP2C19 (P33261 whole entry): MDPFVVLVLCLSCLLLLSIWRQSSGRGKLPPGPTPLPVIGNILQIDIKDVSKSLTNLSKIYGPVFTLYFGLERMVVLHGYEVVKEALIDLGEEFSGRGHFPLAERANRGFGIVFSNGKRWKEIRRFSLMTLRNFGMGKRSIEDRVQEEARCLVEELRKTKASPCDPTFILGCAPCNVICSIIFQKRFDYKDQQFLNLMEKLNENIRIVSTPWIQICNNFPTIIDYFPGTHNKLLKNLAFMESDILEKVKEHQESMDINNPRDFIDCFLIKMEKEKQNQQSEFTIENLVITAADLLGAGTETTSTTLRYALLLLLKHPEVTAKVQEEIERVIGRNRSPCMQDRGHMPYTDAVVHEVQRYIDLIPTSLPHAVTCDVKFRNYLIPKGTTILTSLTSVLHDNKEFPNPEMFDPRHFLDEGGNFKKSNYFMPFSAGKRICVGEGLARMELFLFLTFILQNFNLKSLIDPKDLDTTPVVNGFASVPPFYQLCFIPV
Sequence of CYP3A4 (P08684 whole entry): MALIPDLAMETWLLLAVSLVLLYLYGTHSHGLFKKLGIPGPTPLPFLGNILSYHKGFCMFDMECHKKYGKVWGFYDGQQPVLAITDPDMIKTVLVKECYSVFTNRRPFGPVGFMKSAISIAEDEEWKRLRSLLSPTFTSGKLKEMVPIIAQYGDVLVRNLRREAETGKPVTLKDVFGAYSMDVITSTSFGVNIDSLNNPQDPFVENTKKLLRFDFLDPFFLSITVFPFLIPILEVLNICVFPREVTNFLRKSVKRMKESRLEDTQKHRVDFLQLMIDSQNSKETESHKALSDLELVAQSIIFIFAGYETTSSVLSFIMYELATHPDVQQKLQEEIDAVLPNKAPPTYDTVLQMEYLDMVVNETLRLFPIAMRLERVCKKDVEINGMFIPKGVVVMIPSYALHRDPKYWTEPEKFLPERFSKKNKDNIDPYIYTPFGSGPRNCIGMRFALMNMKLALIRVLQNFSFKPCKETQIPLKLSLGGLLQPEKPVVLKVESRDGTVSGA
Sequence of Voltage-gated inwardly rectifying potassium channel KCNH2 (Q12809 whole entry): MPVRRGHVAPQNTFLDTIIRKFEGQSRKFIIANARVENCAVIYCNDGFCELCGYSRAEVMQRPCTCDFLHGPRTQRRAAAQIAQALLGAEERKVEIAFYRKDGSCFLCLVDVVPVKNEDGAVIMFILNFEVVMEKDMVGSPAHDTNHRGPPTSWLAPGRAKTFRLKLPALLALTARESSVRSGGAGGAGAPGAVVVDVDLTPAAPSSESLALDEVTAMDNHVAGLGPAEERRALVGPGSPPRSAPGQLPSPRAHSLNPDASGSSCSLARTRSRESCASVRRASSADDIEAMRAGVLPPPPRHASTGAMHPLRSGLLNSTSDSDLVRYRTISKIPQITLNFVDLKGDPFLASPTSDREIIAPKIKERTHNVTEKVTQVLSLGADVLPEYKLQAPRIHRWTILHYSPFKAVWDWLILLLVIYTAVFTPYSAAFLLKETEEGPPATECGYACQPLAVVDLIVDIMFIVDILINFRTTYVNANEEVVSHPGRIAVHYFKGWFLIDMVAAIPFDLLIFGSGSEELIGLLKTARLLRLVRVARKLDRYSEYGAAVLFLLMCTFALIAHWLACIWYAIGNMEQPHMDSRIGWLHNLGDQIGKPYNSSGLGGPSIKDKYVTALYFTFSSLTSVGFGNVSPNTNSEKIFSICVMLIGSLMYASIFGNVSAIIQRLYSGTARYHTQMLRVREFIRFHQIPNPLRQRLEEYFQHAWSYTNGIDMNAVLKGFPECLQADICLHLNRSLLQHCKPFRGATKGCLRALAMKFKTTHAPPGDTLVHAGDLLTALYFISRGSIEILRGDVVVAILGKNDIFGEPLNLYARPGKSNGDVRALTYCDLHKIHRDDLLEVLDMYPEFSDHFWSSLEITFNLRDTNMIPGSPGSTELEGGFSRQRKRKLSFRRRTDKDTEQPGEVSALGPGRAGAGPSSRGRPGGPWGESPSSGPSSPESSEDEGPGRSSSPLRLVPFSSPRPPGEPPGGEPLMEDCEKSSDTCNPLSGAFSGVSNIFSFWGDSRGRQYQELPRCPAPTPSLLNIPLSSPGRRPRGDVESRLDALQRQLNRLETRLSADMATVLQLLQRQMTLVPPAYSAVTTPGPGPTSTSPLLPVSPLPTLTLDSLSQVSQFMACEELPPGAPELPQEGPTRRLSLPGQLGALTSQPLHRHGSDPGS

| Compound | activity at 20 min, 10 µM (CYP3A4) | activity at 20 min, 10 µM (CYP2D6) | Activity [1] | Activity [2] | viability at 24 h, 5 µM [3] | activity at 20 min, 10 µM (CYP1A2) | activity at 20 min, 10 µM (CYP2C19) | inhibition [4] | activity at 20 min, 10 µM (CYP2C9) | inhibition [5] | Ki (Translocator protein) | IC50 [6] | IC50 (Translocator protein) | Activity (Mus musculus) |
| --- | --- | --- | --- | --- | --- | --- | --- | --- | --- | --- | --- | --- | --- | --- |
| O=C(NCCCN1CCCCC1)c1ccc(Cn2c(Cc3c(Cl)cccc3Cl)nc3ccccc32)cc1 | 176% | 25.5% | 90% | 64% | 86 to 118% | 68.4% | 67.3% | 3% | 61.1% | 27% |  |  |  |  |
| CCCCN(CCCC)C(=O)Cc1c(-c2ccc(Cl)cc2)nc2c(Cl)cc(Cl)cn12 |  |  |  |  |  |  |  |  |  |  | 2.68 nM |  |  |  |
| CCCCCCN(CCCCCC)C(=O)Cc1c(-c2ccc(F)cc2)[nH]c2ccccc12 |  |  |  |  |  |  |  |  |  |  | 3.25 nM |  |  |  |
| COc1ccc(OC)c(Cc2nc3ccccc3n2CC(=O)Nc2cc(C(C)(C)C)cc(C(C)(C)C)c2)c1 | 43.3% | 56.3% | 54% | 46% | 99 to 112% | 92.5% | 43.9% | 36% | 36.1% | 10% |  | 20 nM |  |  |
| CCN1CCCC1CNC(=O)c1ccc(Cn2c(Cc3c(Cl)cccc3Cl)nc3ccccc32)cc1 (stereo not drawn) | 130% | 82.4% | 90% | 51% | 62 to 122% | 63% | 31.4% | 6% | 50.6% | 24% |  | 1570 nM |  |  |
| Cc1ccc(C(C)C)cc1NC(=O)Cn1c(-c2cc(Cl)ccc2Cl)nc2ccc(Cl)cc21 | 15.4% | 82.2% | 87% | 69% | 86 to 106% | 56.3% | 11.9% | 0% | 29.6% | 107% |  |  |  |  |
| COc1ccc(OC)c(CN(C(C)=O)c2ccc(F)cc2Oc2ccccc2)c1 |  |  |  |  |  |  |  |  |  |  |  |  | 1.6 nM |  |
| CN(C)CCCNC(=O)c1ccc(Cn2c(Cc3c(Cl)cccc3Cl)nc3ccccc32)cc1 | 206% | 120% | 82% | 85% | 93 to 111% | 66.1% | 72.9% | 7% | 53.9% | 9% |  |  |  | 62% |
| CC(=O)N(Cc1ccccc1OC(C)C)c1ccc(Cl)cc1Oc1ccccc1 |  |  |  |  |  |  |  |  |  |  |  |  | 0.92 nM |  |
| NC(=O)CN1CCCC1=O |  |  | 60% | 127% | 88 to 132% |  |  | 29% |  | 129% |  |  |  | 32% |
